This passage reports T/C results from ChEMBL document CHEMBL1124896, “Synthesis and antitumor activity of novel 4-demethoxyanthracyclines” (1990).

Holding throughout (assay type): functional, Mus musculus
Holding throughout (details): route intraperitoneal

The subject of experiment [1] is L1210 (1565). Description: Antitumor activity against L-1210 leukemia cell line in BDF1 mice after injecting 0.125 mg/kg ip dose. The procedure, abridged:
(§1)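 Female BDF1 mice received 10⁵ viable L-1210 ascites cells ip. Aqueous test compound was given ip starting the same day, daily five times a week for 4 weeks or until death, with five mice per dose. Read-out was T/C, the mean survival time of treated mice over untreated controls. Mice alive at 4 weeks were counted as long-term survivors.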

In experiment [2] the test system is P388. The experiment is described as follows: Antitumor activity against P-388 leukemia cell line in BDF1 mice after injecting 0.38 mg/kg ip dose.
The test system of experiment [3] is L1210 (1565). Description: Antitumor activity against L-1210 leukemia cell line in BDF1 mice after injecting 8 mg/kg ip dose. The essentials:
as §1

For experiment [4], the system named is L1210 (1565). The experiment is described as follows: Antitumor activity against L-1210 leukemia cell line in BDF1 mice after injecting 0.5 mg/kg ip dose. The procedure, abridged: as §1
In experiment [5] the test system is P388. The experiment is described as follows: Antitumor activity against P-388 leukemia cell line in BDF1 mice after injecting 8.0 mg/kg ip dose.
The subject of experiment [6] is P388. The experiment is described as follows: Antitumor activity against P-388 leukemia cell line in BDF1 mice after injecting 4 mg/kg ip dose.
The test system of experiment [7] is L1210 (1565). The experiment is described as follows: Antitumor activity against L-1210 leukemia cell line in BDF1 mice after injecting 0.25 mg/kg ip dose. The essentials:
as §1

Experiment [8] has as its system L1210 (1565). Description: Antitumor activity against L-1210 leukemia cell line in BDF1 mice after injecting 16 mg/kg ip dose. The procedure, abridged:
as §1

For experiment [9], the system named is L1210 (1565). The experiment is described as follows: Antitumor activity against L-1210 leukemia cell line in BDF1 mice after injecting 2 mg/kg ip dose. The procedure, abridged: as §1
For experiment [10], the system named is P388. Description: Antitumor activity against P-388 leukemia cell line in BDF1 mice after injecting 6.25 mg/kg ip dose.
Experiment [11] deals with L1210 (1565). The experiment is described as follows: Antitumor activity against L-1210 leukemia cell line in BDF1 mice after injecting 0.1 mg/kg ip dose. The procedure, abridged: as §1
In experiment [12] the test system is L1210 (1565). The experiment is described as follows: Antitumor activity against L-1210 leukemia cell line in BDF1 mice after injecting 4 mg/kg ip dose. The procedure, abridged: as §1
Experiment [13] deals with L1210 (1565). The experiment is described as follows: Antitumor activity against L-1210 leukemia cell line in BDF1 mice after injecting 0.05 mg/kg ip dose. The procedure, abridged: as §1
Experiment [14] relates to P388. The experiment is described as follows: Antitumor activity against P-388 leukemia cell line in BDF1 mice after injecting 2.4 mg/kg ip dose.
For experiment [15], the system named is L1210 (1565). The experiment is described as follows: Antitumor activity against L-1210 leukemia cell line in BDF1 mice after injecting 2.0 mg/kg ip dose. The procedure, abridged:
as §1

For experiment [16], the system named is P388. Description: Antitumor activity against P-388 leukemia cell line in BDF1 mice after injecting 3.0 mg/kg ip dose.

What is called T/C is the result in the treated group divided by that in the control group, in per cent.

Take `C[C@@H]1OC(O[C@H]2C[C@](O)(CO)Cc3c(O)c4c(c(O)c32)C(=O)c2ccccc2C4=O)C[C@H](N)[C@H]1O.Cl` (stereo not given in full): the T/C is recorded as 340% with L1210 (1565) [1] and 174% with P388 [2].

The compound `CC1OC(O[C@H]2C[C@](O)(C(=O)NOCc3ccccc3)Cc3c(O)c4c(c(O)c32)C(=O)c2ccccc2C4=O)CC(N)C1O.Cl` (stereo not given in full) showed a T/C in the experiment on L1210 (1565) [3] of 100%. Regarding `COc1cccc2c1C(=O)c1c(O)c3c(c(O)c1C2=O)C[C@@](O)(C(C)=O)C[C@@H]3O[C@H]1C[C@H](N)[C@H](O)[C@H](C)O1` [DAUNORUBICIN], the T/C is 290% in the experiment on L1210 (1565) [4] and 143% in the experiment with P388 [5]. Take `CC[C@@]1(O)Cc2c(O)c3c(c(O)c2[C@@H](O[C@H]2C[C@H](N)[C@@H](O)[C@H](C)O2)C1)C(=O)c1ccccc1C3=O.Cl`: the T/C in the experiment on L1210 (1565) [4] is on record as 460%; in the experiment on P388 [6] it was 184%. Compound `COC1C(N)CC(O[C@H]2C[C@](O)(CO)Cc3c(O)c4c(c(O)c32)C(=O)c2ccccc2C4=O)OC1C.Cl` (stereo not given in full) displayed a T/C in the experiment on L1210 (1565) [1] of 350%. `COC1C(N)CC(O[C@H]2C[C@](O)(C(C)=O)Cc3c(O)c4c(c(O)c32)C(=O)c2ccccc2C4=O)OC1C.Cl` (stereo not given in full) gave a T/C in the experiment with L1210 (1565) [7] of 230%. In the case of `C[C@@H]1O[C@@H](O[C@H]2C[C@](O)([C@@H](C)O)Cc3c(O)c4c(c(O)c32)C(=O)c2ccccc2C4=O)C[C@@H](N)[C@@H]1O.Cl`, in the experiment on L1210 (1565) [1], the T/C is recorded as 250%.

Consider `CC1OC(O[C@H]2C[C@](O)(C(=O)N(C)c3ccccc3)Cc3c(O)c4c(c(O)c32)C(=O)c2ccccc2C4=O)CC(N)C1O.Cl` (stereo not given in full), for which, in the experiment with L1210 (1565) [8], the T/C was 120%. In the experiment on L1210 (1565) [9], `C[C@@H]1O[C@@H](O[C@H]2C[C@@](C)(O)Cc3c(O)c4c(c(O)c32)C(=O)c2ccccc2C4=O)C[C@@H](N)[C@H]1O.Cl` displayed a T/C of 470%. Consider `C[C@@H]1O[C@@H](O[C@H]2C[C@@](C)(O)Cc3c(O)c4c(c(O)c32)C(=O)c2ccccc2C4=O)C[C@@H](N)[C@@H]1O.Cl`, for which the T/C in the experiment on L1210 (1565) [4] is 400%; with P388 [10] it was 192%.

In turn, `CC1OC(O[C@H]2C[C@](O)(C(=O)Nc3ccccc3)Cc3c(O)c4c(c(O)c32)C(=O)c2ccccc2C4=O)CC(N)C1O.Cl` (stereo not given in full) showed a T/C in the experiment on L1210 (1565) [8] of 120%. With `CC1CC(N)CC(O[C@H]2C[C@](O)(CO)Cc3c(O)c4c(c(O)c32)C(=O)c2ccccc2C4=O)O1.Cl` (stereo not given in full), in the experiment on L1210 (1565) [1], the T/C is on record as 280%. With `C[C@@H]1OC(O[C@H]2C[C@](O)(CO)Cc3c(O)c4c(c(O)c32)C(=O)c2ccccc2C4=O)C[C@H](N)[C@@H]1O.Cl` (stereo not given in full), in the experiment with L1210 (1565) [11], the T/C is on record as 230%. `CC(=O)[C@]1(O)Cc2c(O)c3c(c(O)c2[C@@H](O[C@H]2C[C@@H](N)[C@@H](O)[C@H](C)O2)C1)C(=O)c1ccccc1C3=O.Cl` returned a T/C with L1210 (1565) [4] of 240%.

Take `CC1OC(O[C@H]2C[C@](O)(C(=O)NCc3ccccc3)Cc3c(O)c4c(c(O)c32)C(=O)c2ccccc2C4=O)CC(N)C1O.Cl` (stereo not given in full): in the experiment with L1210 (1565) [12], the T/C is given as 130%. With `CC(=O)[C@]1(O)Cc2c(O)c3c(c(O)c2[C@@H](O[C@H]2C[C@@H](N)[C@H](O)[C@H](C)O2)C1)C(=O)c1ccccc1C3=O.Cl`, the T/C in the experiment with L1210 (1565) [13] is 230%; in the experiment on P388 [14] it was 174%. Compound `CC1OC(O[C@H]2C[C@](O)(CCO)Cc3c(O)c4c(c(O)c32)C(=O)c2ccccc2C4=O)CC(N)C1O.Cl` (stereo not given in full) displayed a T/C in the experiment on L1210 (1565) [7] of 450%. As to `C[C@@H]1O[C@@H](O[C@H]2C[C@](O)([C@H](C)O)Cc3c(O)c4c(c(O)c32)C(=O)c2ccccc2C4=O)C[C@@H](N)[C@@H]1O.Cl` (stereo in doubt; 36), in the experiment with L1210 (1565) [1] (0.125 mg/kg), the T/C came to 360%. Take `C[C@@H]1O[C@@H](O[C@H]2C[C@](O)([C@H](C)O)Cc3c(O)c4c(c(O)c32)C(=O)c2ccccc2C4=O)C[C@@H](N)[C@@H]1O.Cl` (stereo in doubt; 25): the T/C in the experiment on L1210 (1565) [1] (0.125 mg/kg) is reported as 220%.

As to `COc1cccc2c1C(=O)c1c(O)c3c(c(O)c1C2=O)C[C@@](O)(C(=O)CO)C[C@@H]3O[C@H]1C[C@H](N)[C@H](O)[C@H](C)O1` [DOXORUBICIN], the T/C with L1210 (1565) [15] came to 330%; with P388 [5], 174%. `CCCNC(=O)[C@]1(O)Cc2c(O)c3c(c(O)c2[C@@H](OC2CC(N)C(O)C(C)O2)C1)C(=O)c1ccccc1C3=O.Cl` (stereo not given in full) yielded a T/C in the experiment on L1210 (1565) [9] of 120%. Consider `C[C@@H]1O[C@@H](O[C@H]2C[C@](O)([C@H](C)O)Cc3c(O)c4c(c(O)c32)C(=O)c2ccccc2C4=O)C[C@@H](N)[C@@H]1O.Cl` (stereo in doubt; 35), for which, in the experiment on L1210 (1565) [1] (0.125 mg/kg), the T/C was 270%. For `CC[C@@]1(O)Cc2c(O)c3c(c(O)c2[C@@H](O[C@H]2C[C@H](N)[C@H](O)[C@H](C)O2)C1)C(=O)c1ccccc1C3=O.Cl`, the T/C with L1210 (1565) [4] stood at 420%; with P388 [16], 155%.
